From ChEMBL document CHEMBL1156412, “Absolute stereostructures of three new sesquiterpenes from the fruit of Alpinia oxyphylla with inhibitory effects on nitric oxide production and degranulation in RBL-2H3 cells” (J Nat Prod, 2002)
pIC50: −log10 of the molar value.

Key:
RBL-2H3 [1] = assay: Inhibition of rat RBL2H3 cell degranulation assessed as inhibition of beta-hexosamidase release at 10 uM after 10 mins by microplate reader assay relative to control; assay type: functional; conditions: RBL-2H3, 10 min
Summary of the method: (§1)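 RBL-2H3 cells, 2 × 10^5/well, sensitized overnight with 0.45 µg/mL anti-DNP IgE. Cells washed, then held in Siraganian buffer (pH 7.2, glucose, CaCl2, 0.1% BSA). Sample (0.1% DMSO final) added for 10 min, then DNP-BSA (10 µg/mL final) for 10 min at 37 °C. Supernatant β-hexosaminidase assayed on 1 mM p-nitrophenyl-N-acetyl-β-D-glucosaminide, pH 4.5, 1 h, 405 nm. Inhibition corrected for blank and spontaneous release; N=4.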

RBL-2H3 [2] = assay: Inhibition of rat RBL2H3 cell degranulation assessed as inhibition of beta-hexosamidase release at 30 uM after 10 mins by microplate reader assay relative to control; assay type: functional; conditions: RBL-2H3, 10 min; summary of the method: as §1
RBL-2H3 [3] = assay: Inhibition of rat RBL2H3 cell degranulation assessed as inhibition of beta-hexosamidase release at 100 uM after 10 mins by microplate reader assay relative to control; assay type: functional; conditions: RBL-2H3, 10 min; summary of the method: as §1
Macrophage [4] = assay: Inhibition of LPS-induced NO production in ddY mouse macrophages assessed as […] accumulation at 10 uM after 20 hrs by Griess reagent method relative to control; assay type: functional
Summary of the method: (§2)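 Adherent peritoneal macrophages from male ddY mice, 5 × 10^5 cells/well, in RPMI 1640 with 5% FCS. Cultured 20 h with 10 µg/mL LPS and compound (3-100 µM, 0.5% DMSO final). Nitrite in the medium measured with Griess reagent. Inhibition % = (A−B)/(A−C)×100 against LPS-only and unstimulated wells. N=4; IC50 determined graphically.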

Macrophage [5] = assay: Inhibition of LPS-induced NO production in ddY mouse macrophages assessed as […] accumulation at 30 uM after 20 hrs by Griess reagent method relative to control; assay type: functional; summary of the method: as §2
Macrophage [6] = assay: Inhibition of LPS-induced NO production in ddY mouse macrophages assessed as […] accumulation at 100 uM after 20 hrs by Griess reagent method relative to control; assay type: functional; summary of the method: as §2
Macrophage [7] = assay: Inhibition of LPS-induced NO production in ddY mouse macrophages assessed as […] accumulation after 20 hrs by Griess reagent method; assay type: functional, cell-based; summary of the method: as §2
Macrophage [8] = assay: Inhibition of LPS-induced NO production in ddY mouse macrophages assessed as nitrite accumulation at 3 uM after 20 hrs by Griess reagent method relative to control
RBL-2H3 [9] = assay: Inhibition of rat RBL2H3 cell degranulation assessed as inhibition of beta-hexosamidase release after 10 mins by microplate reader assay; assay type: functional, cell-based; conditions: RBL-2H3, 10 min; summary of the method: as §1
[10] = Cytotoxicity against ddY mouse macrophages after 20 hrs by MTT assay; assay type: cell-based; conditions: macrophage
Summary of the method: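 Peritoneal exudate macrophages from male ddY mice (adherent after 1 h preculture, >95% macrophages) in RPMI 1640 with 5% FCS. Exposed to 10 µg/mL LPS plus test compound, 0.5% DMSO final, for 20 h. MTT then added for 4 h. Formazan dissolved in 2-propanol/0.04 M HCl and read at 570 nm (reference 655 nm).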

Compound	inhibition at 10 µM (RBL-2H3 [1]) [%]	inhibition at 30 µM (RBL-2H3 [2]) [%]	inhibition at 100 µM (RBL-2H3 [3]) [%]	inhibition at 10 µM (Macrophage [4]) [%]	inhibition at 30 µM (Macrophage [5]) [%]	inhibition at 100 µM (Macrophage [6]) [%]	pIC50 (Macrophage [7])	inhibition at 3 µM (Macrophage [8]) [%]	pIC50 (RBL-2H3 [9])	Activity [10]
C=C(C)[C@@H]1CC[C@@]2(C)CC[C@@H](O)C(=C)C2C1 (some centres not stated) [ISOCYPEROL]	-5.3	-11.9	-28.9	23.9	64.4	96.8	4.68	10.3		
CC(C)[C@@H]1CCC(=O)C2=C1[C@H](O)[C@](C)(O)CC2 [OXYPHYLLENODIOL A]	1.1	0.4	1.7	16.9	52.5	102	4.55	11.8		
CNC(=N)NCCC[C@H](N)C(=O)O [TILARGININE]				17.7	52.3	79.2	4.55	2		
C=C(C)[C@@H]1CC[C@@]2(O)[C@@H](O)CC[C@@H](C)[C@]2(C)C1 [OXYPHYLLOL C]	-1.1	2.4	8.2							
C[C@@]12CCC(=O)C=C1[C@@](C)(O)[C@H](O)CC2 [OXYPHYLLENONE A]	-3.3	-4.5	-4.7	-2.9	43	85.7	4.46	1.6		
O=c1cc(-c2ccc(O)c(O)c2)oc2cc(O)cc(O)c12 [LUTEOLIN]									4.09	
C=C(C)[C@@H]1CC=C2[C@@H](O)CC[C@@H](C)[C@]2(C)C1	-5	-9.2	-8	1.8	31	65.3	4.32	5.8		
C=C1CC[C@H]2C(C)(C)CCC[C@]2(C)[C@H]1C/C=C(/C=O)CC=O	-0.9	13.1	42	9.3	68.1	95.6	4.66	-4.7		Toxic
C=C(C)[C@H]1C=C2[C@](C)(CCC[C@@]2(C)O)CC1 [OXYPHYLLOL A]	-8.3	-15.1	-24	19.3	40.4	74.2	4.38	12.5		
C[C@@]12CCC(=O)C=C1[C@](C)(O)[C@H](O)CC2 [OXYPHYLLENONE B]	-0.8	-1.3	-1.8	0.4	19.2	41.2	< 4.00	-8.1		
C=C(C)[C@@H]1CCC2=CC(=O)C[C@@H](C)[C@]2(C)C1 [NOOTKATONE]	2	8.2	25.8	10.7	44.8	86.9	4.47	-6.2		
COc1cc(O)c2c(=O)cc(-c3ccccc3)oc2c1 [TECHTOCHRYSIN]	11.9	40.8	75.1	19.2	60.6	87.6	4.64	-0.1	4.31	Toxic
COc1cc(O)c2c(=O)c(O)c(-c3ccccc3)oc2c1 [IZALPININ]	1.6	8.7	27.5	14.6	13.4	41.5	< 4.52	6.3		Toxic
COc1cc(/C=C/C(=O)CC(=O)/C=C/c2ccc(O)c(OC)c2)ccc1O [CURCUMIN]		14.2	62.6						5.52	
CC(C)[C@H]1CCC(=O)C2=C1[C@H](O)[C@](C)(O)CC2 [OXYPHYLLENODIOL B]	-4.3	-3.3	-3.1	-0.4	19.6	40.1	< 4.00	-4.2		
C=C(C)[C@@H]1CC[C@@]2(C)CCC[C@@](C)(O)[C@@H]2C1	2.9	4.4	11.9	19.2	42.2	73.3	4.41	2.5		
